This passage reports folding enthalpy and Tm results from the array DNA melting data of Ke et al. (doi:10.1101/2024.01.08.574731).

Series [1] in a line: folding enthalpy; higher = less favourable; fluorescence melt of hairpins on a sequencing array, two-state fit. Particulars: sodium 0.088 M. A digest of the protocol:
(§1)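 Melting temperature and folding enthalpy were derived from bootstrapped two-state fits. The fitted temperatures were raised by 9.35 °C to agree with UV melts, and four replicates were combined by inverse variance. The underlying data were Cy3 fluorescence images of library hairpins, with annealed Cy3 and quencher oligos, on a sequenced MiSeq flow cell in 50 mM Na-HEPES pH 8.0, 25 mM NaCl, taken in 2.5 °C steps up to 60 °C, normalised to pre-quench Cy3 and to control constructs.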

Series [2] can be described thus: melting temperature; fluorescence melt of hairpins on a sequencing array, two-state fit, raised by 9.35 °C to match UV melts. The settings on record: sodium 0.088 M. A digest of the protocol: as §1

In the case of GTTCAGCCGAAAGGCAAC (((..(((....)))))), the folding enthalpy in series [1] is -30.9 kJ/mol. In addition, the Tm in series [2] was 31.4 °C.
The like results for GTTCAGGAAACTGAAC ((((((....)))))) were, in that order, -154 kJ/mol and 53.8 °C.
For the sequence GTTCAGGGAAACCCGAAC ((((.((....)).)))), the folding enthalpy in series [1] was -133 kJ/mol. The Tm in series [2] amounted to 42.3 °C.
The like results for GTTCCCCGAAAGGGAAC (((.(((....)))))) were, in that order, -124 kJ/mol and 61.2 °C.
The like results for GTTCCCCGAAAGGGTAAC (((.(((....))).))) were, in that order, -83.3 kJ/mol and 40.9 °C.
The matching figures for GTTCCCGAAAGGGCGAAC ((((((....)))..))): -39.3 kJ/mol and 31.5 °C.
As to GTTCCCGAAAGGGGTAAC ((((((....)))..))), the folding enthalpy in series [1] is -51 kJ/mol. Also, the Tm in series [2] stood at 29.8 °C.
On to GTTCCCGAAAGGGTGAAC ((((((....)))..))), for which the folding enthalpy in series [1] was -52.2 kJ/mol. The Tm in series [2] came out at 35.5 °C.
GTTCCCGGAAACAGGAAC (((((.(....).))))): the folding enthalpy in series [1] was -136 kJ/mol. In addition, the Tm in series [2] was determined as 39.5 °C.
Take GTTCCCGGAAACGGGGAC ((.((((....)))).)): the folding enthalpy in series [1] was -112 kJ/mol. In addition, the Tm in series [2] was determined as 58.5 °C.
As for GTTCCGCGAAAGCGTAAC (((.(((....))).))), the folding enthalpy in series [1] was -84.7 kJ/mol. In series [2], the Tm is 44.1 °C.
With GTTCGACCGAAAGGTAAC (((..(((....)))))), the folding enthalpy in series [1] is -45.8 kJ/mol. In addition, in series [2], the Tm turned out to be 27.3 °C.
The matching figures for GTTCGAGGAAACCCGAAC (((((.(....).))))): -125 kJ/mol and 47 °C.
In the case of GTTCGAGGAAACTCGAGC (.(((((....))))).), in series [1], the folding enthalpy is -90.6 kJ/mol. Moreover, in series [2], the Tm came to 49.8 °C.
The matching figures for GTTCGCCGAAAGGCCAAC (((.(((....))).))): -63.9 kJ/mol and 39.4 °C.
Regarding GTTCGCGAAAGCGCCAAC ((((((....)))..))), in series [1], the folding enthalpy was -34.5 kJ/mol. Further, the Tm in series [2] was found to be 25.6 °C.
For GTTCGCGAAAGCGTCAAC ((((((....)))..))), in series [1], the folding enthalpy is -37.9 kJ/mol. In addition, the Tm in series [2] worked out at 28.1 °C.
The like results for GTTCGCGGAAACGTGAGC (.((.((....)).)).) were, in that order, -93.5 kJ/mol and 41.3 °C.
The matching figures for GTTCGCTCGAAAGAGAAC (((..(((....)))))): -82.8 kJ/mol and 37.5 °C.
Regarding GTTCGGAAACGAAC (((((....))))), the folding enthalpy in series [1] was -108 kJ/mol. Also, the Tm in series [2] was found to be 56 °C.
Consider GTTCGGGCGAAAGCCAAC (((..(((....)))))), for which the folding enthalpy in series [1] was -44.9 kJ/mol. In series [2], the Tm was 26.2 °C.
The like results for GTTCGGGGAAACTCGGAC ((.((.(....).)).)) were, in that order, -107 kJ/mol and 39 °C.
The like results for GTTCGTCGAAAGACAAAC (((.(((....))).))) were, in that order, -69.4 kJ/mol and 41.2 °C.
Take GTTCGTGGAAACACGAAC (((((((....))))))): in series [1], the folding enthalpy was -165 kJ/mol. Further, the Tm in series [2] stood at 65.8 °C.
The matching figures for GTTCGTGGAAACACGAGC (.(((((....))))).): -89.9 kJ/mol and 52.7 °C.
The matching figures for GTTCTAGGAAACTGGAAC ((((.((....)).)))): -120 kJ/mol and 42.2 °C.
The matching figures for GTTCTCCGAAAGGAAAC (((.(((....)))))): -66.9 kJ/mol and 35.8 °C.
Turning to GTTCTCGAAAGAGATAAC ((((((....)))..))), in series [1], the folding enthalpy was -58.1 kJ/mol. Moreover, the Tm in series [2] is 28.8 °C.
The matching figures for GTTCTCGAAAGAGTAAC ((((((....))).))): -77.3 kJ/mol and 34.9 °C.
The matching figures for GTTCTGGGAAACCGGAAC ((((.((....)).)))): -174 kJ/mol and 50.9 °C.
Turning to GTTCTTGGAAACAAGAGC (.(((((....))))).), in series [1], the folding enthalpy was -82.1 kJ/mol. In series [2], the Tm turned out to be 41.5 °C.
For the sequence GTTGAACGAAAGTTGAAC (((.(((....))).))), in series [1], the folding enthalpy is -109 kJ/mol. The Tm in series [2] was found to be 38.1 °C.
For the sequence GTTGAAGGAAACTTCAGC (.(((((....))))).), the folding enthalpy in series [1] is -96.2 kJ/mol. In series [2], the Tm was found to be 41.4 °C.
In the case of GTTGAAGGAAACTTCGAC ((.((((....)))).)), the folding enthalpy in series [1] was -136 kJ/mol. In addition, in series [2], the Tm is 44.9 °C.
The matching figures for GTTGACGAAAGTCCAAC ((((((....))).))): -74.1 kJ/mol and 40.9 °C.
As to GTTGACGAAAGTCTAAAC ((((((....)))..))), the folding enthalpy in series [1] is -53.3 kJ/mol. In addition, the Tm in series [2] worked out at 30.4 °C.
Turning to GTTGACGCGAAAGCGAAC (((..(((....)))))), in series [1], the folding enthalpy was -54.2 kJ/mol. The Tm in series [2] was determined as 39 °C.
The matching figures for GTTGACGGAAACGTTAGC (.(.(((....))).).): -32.8 kJ/mol and 29.9 °C.
On to GTTGAGCGAAAGCTAAC (((.(((....)))))), for which the folding enthalpy in series [1] is -63.8 kJ/mol. In addition, the Tm in series [2] was determined as 39.8 °C.
The like results for GTTGAGGGAAACTTCAGC (.(((.(....).))).) were, in that order, -69.5 kJ/mol and 31.7 °C.
The matching figures for GTTGAGGGAAACTTCGAC ((.((.(....).)).)): -84.8 kJ/mol and 31.5 °C.
The like results for GTTGATGGAAACACCAAC ((((.((....)).)))) were, in that order, -126 kJ/mol and 37 °C.
With GTTGCACGAAAGTGAAAC (((.(((....))).))), in series [1], the folding enthalpy is -132 kJ/mol. Moreover, the Tm in series [2] was determined as 51.8 °C.
GTTGCAGGAAACTGCAAC (((((((....))))))): the folding enthalpy in series [1] is -166 kJ/mol. In addition, the Tm in series [2] was determined as 68 °C.
Take GTTGCAGGAAACTGTAAC (((.(((....))).))): the folding enthalpy in series [1] is -125 kJ/mol. In series [2], the Tm came out at 45.8 °C.
The like results for GTTGCAGGAAACTGTGAC ((..(((....)))..)) were, in that order, -125 kJ/mol and 37.9 °C.
As for GTTGCCCGAAAGGGAAAC (((.(((....))).))), the folding enthalpy in series [1] is -135 kJ/mol. Besides, the Tm in series [2] worked out at 56.4 °C.
The matching figures for GTTGCCGAAAGGCAAAAC ((((((....)))..))): -40.5 kJ/mol and 42.5 °C.
On to GTTGCCGAAAGGCAAAC ((((((....))).))), for which the folding enthalpy in series [1] is -48.5 kJ/mol. For the same sequence, the Tm in series [2] was 58 °C.
GTTGCCGAAAGGCGGAAC ((((((....)))..))): the folding enthalpy in series [1] is -33.3 kJ/mol. The Tm in series [2] was 32.8 °C.
The like results for GTTGCCGAAAGGCGTAAC ((((((....)))..))) were, in that order, -40.4 kJ/mol and 34.7 °C.
The matching figures for GTTGCCGAAAGGCTGAAC ((((((....)))..))): -38.4 kJ/mol and 31.4 °C.
The like results for GTTGCCGAAAGGCTTAAC ((((((....)))..))) were, in that order, -37.5 kJ/mol and 26.6 °C.
In the case of GTTGCCGGAAACAGCAAC (((((.(....).))))), in series [1], the folding enthalpy was -115 kJ/mol. In series [2], the Tm turned out to be 46.9 °C.
The like results for GTTGCCGGAAACGGCGAC ((.((((....)))).)) were, in that order, -84.1 kJ/mol and 64.1 °C.
Regarding GTTGCCGGAAACGGTAGC (.(.(((....))).).), the folding enthalpy in series [1] is -71.9 kJ/mol. Moreover, the Tm in series [2] turned out to be 39.7 °C.
The like results for GTTGCGGCGAAAGCCAAC (((..(((....)))))) were, in that order, -61.6 kJ/mol and 37.8 °C.
With GTTGCGGGAAACCGCGAC ((.((((....)))).)), the folding enthalpy in series [1] is -130 kJ/mol. Further, the Tm in series [2] worked out at 60.7 °C.
The like results for GTTGCGGGAAACTGCAAC (((((.(....).))))) were, in that order, -161 kJ/mol and 56.2 °C.
The matching figures for GTTGCGTCGAAAGACAAC (((..(((....)))))): -57.9 kJ/mol and 30.3 °C.
The like results for GTTGCTACGAAAGTAAAC (((..(((....)))))) were, in that order, -39.5 kJ/mol and 28.6 °C.
As for GTTGCTCGAAAGAGTAAC (((.(((....))).))), in series [1], the folding enthalpy was -147 kJ/mol. For the same sequence, in series [2], the Tm was found to be 52.4 °C.
The like results for GTTGCTGGAAACGGTAAC (((.(.(....).).))) were, in that order, -68.5 kJ/mol and 33.7 °C.
The like results for GTTGGACGAAAGTCAAC (((.(((....)))))) were, in that order, -73.3 kJ/mol and 48.6 °C.
With GTTGGAGCGAAAGCTAAC (((..(((....)))))), in series [1], the folding enthalpy is -89.7 kJ/mol. Besides, in series [2], the Tm was found to be 36.9 °C.
The like results for GTTGGAGGAAACCCCAAC (((((.(....).))))) were, in that order, -147 kJ/mol and 44.5 °C.
As for GTTGGAGGAAACTCCAGC (.(((((....))))).), in series [1], the folding enthalpy is -88.1 kJ/mol. Further, in series [2], the Tm is 47.6 °C.
The like results for GTTGGAGGAAACTCTGAC ((..(((....)))..)) were, in that order, -87.9 kJ/mol and 34 °C.
Consider GTTGGCCCGAAAGGGAAC (((..(((....)))))), for which the folding enthalpy in series [1] is -78.8 kJ/mol. In addition, in series [2], the Tm came to 45.3 °C.
The matching figures for GTTGGCCGAAAGGCAAC (((.(((....)))))): -70.4 kJ/mol and 53.9 °C.
With GTTGGCGAAAGCCCGAAC ((((((....)))..))), in series [1], the folding enthalpy was -37.9 kJ/mol. Moreover, in series [2], the Tm is 24.2 °C.
The like results for GTTGGCGAAAGCCGAAAC ((((((....)))..))) were, in that order, -35.8 kJ/mol and 38.2 °C.
The like results for GTTGGCGAAAGCCTGAAC ((((((....)))..))) were, in that order, -33.8 kJ/mol and 30.9 °C.
